Activity calls are given as the source filed them.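 Rule for the calls: active = peak inhibition of the KCNK3 potassium channel above 30% at some tested dose, plus a fitted dose response curve; inactive = no inhibition at any dose, or no curve could be fitted.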
molecular target: Potassium channel subfamily K member 3 (Rattus norvegicus) (UniProt O54912); test: off-target block of rat KCNK3 – cell-based, FluxOR thallium flux, CRC set 1, selectivity assay for KCNK9 inhibitor project, SAR follow-up (AID 588776); details: KCNK3-expressing cells, FluxOR thallium flux fluorescence
How it was run: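 Material: tetracycline-induced KCNK3-expressing CHO cells; incubation: 90 min dye load, 20 min compound, room temperature; measured by: kinetic FluxOR thallium-flux fluorescence; read-out: baseline-normalized fluorescence change, IC50 and Hill fit; replicates: duplicate or more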

Sequence of Potassium channel subfamily K member 3 (Rattus norvegicus) (O54912 whole entry, looked up): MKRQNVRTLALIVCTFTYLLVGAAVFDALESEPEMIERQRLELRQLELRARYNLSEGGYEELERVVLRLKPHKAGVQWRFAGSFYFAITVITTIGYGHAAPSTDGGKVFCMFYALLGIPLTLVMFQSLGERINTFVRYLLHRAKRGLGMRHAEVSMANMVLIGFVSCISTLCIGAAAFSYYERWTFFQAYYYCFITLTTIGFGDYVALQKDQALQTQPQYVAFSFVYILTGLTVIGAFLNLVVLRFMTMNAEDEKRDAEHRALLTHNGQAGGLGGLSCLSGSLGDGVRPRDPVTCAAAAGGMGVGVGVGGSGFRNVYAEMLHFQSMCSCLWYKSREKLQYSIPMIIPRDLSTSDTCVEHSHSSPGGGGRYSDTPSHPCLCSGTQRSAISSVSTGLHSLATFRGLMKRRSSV

Structure (SMILES) | IC50 [µM]
CC(CC1CC2CCC1C2)n1c(-c2ccco2)n[nH]c1=S (stereo not drawn) | 15.8
COc1ccc(CCSc2nnc(-c3ccco3)n2C(C)C2CC3CCC2C3)cc1OC (stereo not drawn) | 15.5
CC(C1CC2CCC1C2)n1c(SCC(=O)c2ccc(Cl)c(Cl)c2)nnc1-c1ccco1 (stereo not drawn) | 7.94
CC(C1CC2CCC1C2)n1c(SCC(=O)c2ccc3c(c2)OCO3)nnc1-c1ccco1 (stereo not drawn) | 4.87
CC(CCC1CCCC1)n1c(-c2ccco2)n[nH]c1=S (stereo not drawn) | 2.36
COc1cccc(C(=O)CSc2nnc(-c3ccco3)n2C(C)C2CC3CCC2C3)c1 (stereo not drawn) | 14.7
C[C@@H](C1CCCCC1)n1c(-c2ccco2)n[nH]c1=S | > 30
CC(C1CC2CCC1C2)n1c(SCC(=O)c2ccccc2)nnc1-c1ccco1 (stereo not drawn) | 1.22

same assay, conditions: KCNK3-expressing cells, FluxOR thallium flux fluorescence; at 30 µM (top of the series)

Structure (SMILES) | flux ratio, lower = inhibition
CC(C1C2CCC1CC2)n1c(-c2ccco2)n[nH]c1=S (stereo not drawn) | inactive
CC(C1CC2CCC1C2)n1c(-c2ccc(N(C)C)cc2)n[nH]c1=S (stereo not drawn) | inactive
CC(C1CC2CCC1C2)n1c(-c2ccncc2)n[nH]c1=S (stereo not drawn) | inactive
C[C@H](C1CCCCC1)n1c(-c2ccco2)n[nH]c1=S | inactive
CC(C1CC2CCC1C2)n1c(-c2cccc(N(C)C)c2)n[nH]c1=S (stereo not drawn) | inactive
